{"data": "Experimental data collected from several papers", "read-out": "cell growth or viability", "note": "Compare with care: the assays were run in different laboratories. pIC50: −log10 of the molar value."}
{"Compound": "CC1(C)CC[C@]2(C)CC[C@]3(C)C(=CC[C@@H]4[C@@]5(C)CC[C@H](O)C(C)(C)[C@@H]5CC[C@]43C)[C@@H]2C1", "cell line": "WI-38", "technique": "WST-1", "time": "48 h", "quantity": "pIC50", "value": 3.99}
{"Compound": "O=C(N[C@@H](Cc1ccccc1)C(=O)c1cn(-c2ccccc2)nn1)[C@H](Cc1ccccc1)NC(=O)N1CCOCC1 (single isomer, unassigned)", "cell line": "MRC-5 SV2", "quantity": "CC50", "value": "> 64 µM"}
{"Compound": "CCOC(=O)C(C(C)=O)=C1Sc2nc3ccc(S(=O)(=O)N4CCCC4)cc3nc2S1", "cell line": "WI-38", "technique": "MTT", "concentration": "25 µM", "time": "24 h", "quantity": "viability", "value": "60.1%"}
{"Compound": "COC(=O)c1c(C)ncn1CC(c1c[nH]c2ccc(C)cc12)c1c[nH]c2ccc(C)cc12", "cell line": "HaCaT", "technique": "MTS", "time": "24 h", "quantity": "CC50", "value": "> 20 µM"}
{"Compound": "O=c1oc2c(O)c(O)cc3c(=O)oc4c(O)c(O)cc1c4c23", "cell line": "CEM-GFP", "technique": "MTT", "time": "48 h", "quantity": "CC50", "value": "> 250 µg/mL"}
{"Compound": "C[Si](C)(C)c1cc(C(=O)[C@H](Cc2ccccc2)NC(=O)[C@H](Cc2ccccc2)NC(=O)N2CCOCC2)no1 (single isomer, unassigned)", "cell line": "MRC-5 SV2", "quantity": "CC50", "value": "> 64 µM"}
{"Compound": "COc1cccc2c1C(=O)c1c(O)c3c(c(O)c1C2=O)C[C@@](O)(C(=O)CO)C[C@@H]3O[C@H]1C[C@H](N)[C@H](O)[C@H](C)O1", "cell line": "WI-38", "technique": "MTT", "concentration": "100 µM", "time": "24 h", "quantity": "viability", "value": "7.8%"}
{"Compound": "O=C(N[C@@H](Cc1ccccc1)C(=O)c1cc(-c2ccccc2)no1)[C@H](Cc1ccccc1)NC(=O)N1CCOCC1 (mixture of isomers)", "cell line": "MRC-5 SV2", "quantity": "CC50", "value": "> 64 µM"}
{"Compound": "N#CC(C(=O)Nc1cccc(C(F)(F)F)c1)=C1Sc2nc3ccc(S(=O)(=O)N4CCCC4)cc3nc2S1", "cell line": "WI-38", "technique": "MTT", "concentration": "50 µM", "time": "24 h", "quantity": "viability", "value": "55.4%"}
{"Compound": "O=C(N[C@@H](Cc1ccccc1)C(=O)c1nccs1)[C@H](Cc1ccccc1)NC(=O)N1CCOCC1", "cell line": "MRC-5 SV2", "quantity": "CC50", "value": "> 64 µM"}
{"Compound": "O=C1CCCCC1=C1Sc2nc3ccc(S(=O)(=O)N4CCCC4)cc3nc2S1", "cell line": "WI-38", "technique": "MTT", "concentration": "3.125 µM", "time": "24 h", "quantity": "viability", "value": "100%"}
{"Compound": "Nc1ncnc2c1ncn2[C@@H]1O[C@H](CO)[C@@H](O)[C@H]1O", "cell line": "WI-38", "technique": "WST-1", "time": "48 h", "quantity": "pIC50", "value": 3.88}
{"Compound": "O=C(N[C@H](CCc1ccccc1)C(=O)c1cc(Cc2ccccc2)on1)[C@H](Cc1ccccc1)NC(=O)N1CCOCC1", "cell line": "MRC-5 SV2", "quantity": "CC50", "value": "> 64 µM"}
{"Compound": "CC1(C)CC[C@]2(C)CC[C@]3(C)[C@H]4CC=C5[C@@H](CC[C@H](O)C5(C)C)[C@]4(C)CC[C@@]3(C)[C@@H]2C1", "cell line": "WI-38", "technique": "WST-1", "quantity": "pIC50", "value": 4.20}
{"Compound": "O=C(N[C@@H](Cc1ccccc1)C(=O)c1nc2ccccc2o1)[C@H](Cc1ccccc1)NC(=O)N1CCOCC1", "cell line": "MRC-5 SV2", "quantity": "CC50", "value": "> 64 µM"}
{"Compound": "Cc1cn(CC(c2cn(C)c3ccccc23)c2cn(C)c3ccccc23)nn1", "cell line": "HaCaT", "technique": "MTS", "time": "24 h", "quantity": "CC50", "value": "> 20 µM"}
{"Compound": "CC(=O)OC1c2c(ccc3ccc(=O)oc23)OC(C)(C)C1OC(=O)C(C)(O)C(C)O (stereo not drawn)", "cell line": "WI-38", "technique": "WST-1", "quantity": "pIC50", "value": 4.05}
{"Compound": "C[C@@H]1[C@H](O)[C@@H](C)/C=C/C=C/C=C/C=C/C=C/C=C/C=C/[C@H](O[C@@H]2O[C@H](C)[C@@H](O)[C@H](N)[C@@H]2O)C[C@@H]2O[C@](O)(C[C@@H](O)C[C@@H](O)[C@H](O)CC[C@@H](O)C[C@@H](O)CC(=O)O[C@H]1C)C[C@H](O)[C@H]2C(=O)O", "cell line": "HaCaT", "technique": "MTS", "time": "24 h", "quantity": "CC50", "value": "7.95 µM"}
{"Compound": "COC(=O)[C@]1(O)C[C@@H](O)[C@@H](O)[C@H](OC(=O)/C=C/c2ccc(O)c(O)c2)C1", "cell line": "WI-38", "technique": "WST-1", "quantity": "pIC50", "value": 3.96}
{"Compound": "COC(=O)c1c(C)ncn1CC(c1c[nH]c2cc(Br)ccc12)c1c[nH]c2cc(Br)ccc12", "cell line": "HaCaT", "technique": "MTS", "time": "24 h", "quantity": "CC50", "value": "> 20 µM"}
{"Compound": "O=c1c(O)c(-c2ccc(O)cc2)oc2cc(O)cc(O)c12", "cell line": "WI-38", "technique": "WST-1", "time": "48 h", "quantity": "pIC50", "value": 4.02}
